Assay results from ChEMBL document CHEMBL2331124, “Efficient synthesis of anacardic acid analogues and their antibacterial activities” (Bioorg Med Chem Lett, 2013).
In brackets after ≈: the same amount, converted by molar mass.

How the values were obtained:
[1] = Cytotoxicity against human HepG2 cells after 24 hrs by resazurin assay; assay type: cell-based
[2] = Cytotoxicity against HEK293 cells after 24 hrs by resazurin assay; assay type: cell-based; conditions: human
Staphylococcus aureus [3] = assay: Antibacterial activity against glycopeptide-intermediate Staphylococcus aureus NRS 19 assessed as growth inhibition after 24 hrs by CLSI twofold serial broth microdilution method; assay type: functional; conditions: NRS 19, 24 h
Outline: (§1)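 CLSI-standard twofold serial broth microdilution; MIC read-out in μg/mL, with vancomycin tested alongside as reference antibiotic.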

Staphylococcus aureus [4] = assay: Antibacterial activity against methicillin-resistant Staphylococcus aureus ATCC 43300 assessed as growth inhibition after 24 hrs by CLSI twofold serial broth microdilution method; assay type: functional; conditions: ATCC 43300, 24 h
Outline: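 Read-out was the MIC in μg/mL, determined by twofold serial broth microdilution to CLSI standards.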

Staphylococcus aureus [5] = assay: Antibacterial activity against Staphylococcus aureus ATCC 25923 assessed as growth inhibition after 24 hrs by CLSI twofold serial broth microdilution method; assay type: functional; conditions: ATCC 25923, 24 h; outline: as §1

Row | SMILES | CC50 at 24 h [1] | CC50 at 24 h [2] | MIC (Staphylococcus aureus [3]) | MIC (Staphylococcus aureus [4]) | MIC (Staphylococcus aureus [5])
1 | Oc1cc(CCc2ccc3ccccc3c2)cc(O)c1O | > 100 µM | > 100 µM |  |  | 
2 | Oc1cc(CCc2ccccc2)cc(O)c1O | 102 µM | 106 µM |  |  | 
3 | O=C(O)c1c(O)cccc1/C=C/c1ccccc1 | > 100 µM | > 100 µM |  |  | 
4 | COc1cc(C=Cc2ccc3ccccc3c2)c(C(=O)O)c(OC)c1 | > 100 µM | > 100 µM | > 128 µg/mL | > 128 µg/mL | > 128 µg/mL
5 | COc1cc(Cl)cc(C=Cc2ccc3ccccc3c2)c1C(=O)O | 104 µM | 93 µM | 128 µg/mL (≈ 378 µM) | 64 µg/mL (≈ 189 µM) | > 128 µg/mL
6 | O=C(O)c1c(O)cccc1CCc1ccc2ccccc2c1 | > 100 µM | > 100 µM | > 128 µg/mL | > 128 µg/mL | > 128 µg/mL
7 | COc1cc(O)c(C(=O)O)c(CCc2ccc3ccccc3c2)c1 | 71 µM | 65 µM | 128 µg/mL (≈ 397 µM) | 64 µg/mL (≈ 199 µM) | 64 µg/mL (≈ 199 µM)
8 | O=C(O)c1c(O)cc(Cl)cc1CCc1ccc2ccccc2c1 | 35 µM | 35 µM | 128 µg/mL (≈ 392 µM) | 16 µg/mL (≈ 49 µM) | 16 µg/mL (≈ 49 µM)
9 | Cc1cc(O)c(C(=O)O)c(CCc2ccc3ccccc3c2)c1 | 38 µM | 40 µM | 128 µg/mL (≈ 418 µM) | 64 µg/mL (≈ 209 µM) | 32 µg/mL (≈ 104 µM)
10 | CCN(CC)C(=O)c1c(/C=C/c2ccc3ccccc3c2)cccc1OC |  | 116 µM |  |  | 
11 | CCN(CC)C(=O)c1c(/C=C\c2ccc3ccccc3c2)cccc1OC | 28 µM | 38.7 µM |  |  | 
12 | CCN(CC)C(=O)c1c(CCc2ccc3ccccc3c2)cccc1OC | 35.8 µM | 85.7 µM |  |  | 
13 | CCN(CC)C(=O)c1c(O)cccc1CCc1ccc2ccccc2c1 | > 100 µM | > 100 µM |  |  | 
14 | CCN(CC)C(=O)c1c(/C=C/c2ccc3ccccc3c2)cc(OC)cc1OC | > 100 µM | > 100 µM |  |  | 
15 | CCN(CC)C(=O)c1c(/C=C\c2ccc3ccccc3c2)cc(OC)cc1OC | > 100 µM | > 100 µM |  |  | 
16 | CCN(CC)C(=O)c1c(CCc2ccc3ccccc3c2)cc(OC)cc1OC | 59 µM | > 100 µM |  |  | 
17 | CCN(CC)C(=O)c1c(O)cc(O)cc1CCc1ccc2ccccc2c1 | 36.4 µM | 30.6 µM |  |  | 
18 | O=C(O)c1c(O)cccc1CCc1ccccc1 | > 100 µM | > 100 µM |  |  | 
19 | COc1cc(/C=C/c2ccccc2)cc(OC)c1OC | 38.4 µM | 62.6 µM |  |  | 
20 | COc1cc(CCc2ccc3ccccc3c2)cc(OC)c1OC | > 100 µM | > 100 µM |  |  | 
21 | COc1cc(/C=C/c2ccc3ccccc3c2)cc(OC)c1OC | 16.8 µM | 23.4 µM |  |  | 
22 | COc1cc(CCc2ccccc2)cc(OC)c1OC | > 100 µM | > 100 µM |  |  | 
23 | COc1cc(/C=C\c2ccccc2)cc(OC)c1OC | 20.2 µM | 36 µM |  |  | 
24 | COc1cccc(C=Cc2ccc3ccccc3c2)c1C(=O)O (mixture of isomers) | > 100 µM | > 100 µM | > 128 µg/mL | > 128 µg/mL | > 128 µg/mL
25 | COc1cc(C)cc(C=Cc2ccc3ccccc3c2)c1C(=O)O (mixture of isomers) | 117 µM | 119 µM | > 128 µg/mL | > 128 µg/mL | > 128 µg/mL
26 | O=C(O)c1c(O)cccc1C=Cc1ccc2ccccc2c1 (mixture of isomers) | 71 µM | 97 µM | 64 µg/mL | 64 µg/mL | 64 µg/mL
27 | COc1cc(O)c(C(=O)O)c(C=Cc2ccc3ccccc3c2)c1 (mixture of isomers) | 79 µM | 65 µM | 128 µg/mL | 128 µg/mL | > 128 µg/mL
28 | O=C(O)c1c(O)cc(Cl)cc1C=Cc1ccc2ccccc2c1 (mixture of isomers) | 25 µM | 38 µM | 16 µg/mL | 16 µg/mL | 16 µg/mL
29 | Cc1cc(O)c(C(=O)O)c(C=Cc2ccc3ccccc3c2)c1 (mixture of isomers) | 30 µM | 52 µM | 32 µg/mL | 16 µg/mL | 16 µg/mL
30 | COc1cc(/C=C\c2ccc3ccccc3c2)cc(OC)c1OC [NAPHTHYLCOMBRETASTATIN] | > 100 µM | > 100 µM |  |  | 
